This assay addresses Transitional endoplasmic reticulum ATPase (Homo sapiens) (UniProt P55072). The experiment in a line: inhibition of purified VCP ATP hydrolysis – biochemical, dose response (AID 463184). The note with it: purified p97 ATPase, Kinase-Glo luminescence. Put shortly:
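Test system: human p97 ATPase enzyme. Also added: ATP substrate, added from 500 µM stock. Timing: Compound–enzyme 10 min at RT, ATP hydrolysis 30 min, 37 °C. Measured by: Kinase-Glo Plus luminescence measuring leftover ATP. Evaluation: IC50 from percent remaining activity fit. Benchmarks: DMSO wells and no-enzyme wells.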
Background: In Kinase-Glo more light means more ATP remaining.

The source made the active and inactive calls.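 Rule for the calls: active = IC50 of 10 microM or lower; inactive = the rest.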

By IC50 is commonly meant the concentration that gives 50% inhibition.

Sequence of Transitional endoplasmic reticulum ATPase (Homo sapiens) (P55072 whole entry, looked up): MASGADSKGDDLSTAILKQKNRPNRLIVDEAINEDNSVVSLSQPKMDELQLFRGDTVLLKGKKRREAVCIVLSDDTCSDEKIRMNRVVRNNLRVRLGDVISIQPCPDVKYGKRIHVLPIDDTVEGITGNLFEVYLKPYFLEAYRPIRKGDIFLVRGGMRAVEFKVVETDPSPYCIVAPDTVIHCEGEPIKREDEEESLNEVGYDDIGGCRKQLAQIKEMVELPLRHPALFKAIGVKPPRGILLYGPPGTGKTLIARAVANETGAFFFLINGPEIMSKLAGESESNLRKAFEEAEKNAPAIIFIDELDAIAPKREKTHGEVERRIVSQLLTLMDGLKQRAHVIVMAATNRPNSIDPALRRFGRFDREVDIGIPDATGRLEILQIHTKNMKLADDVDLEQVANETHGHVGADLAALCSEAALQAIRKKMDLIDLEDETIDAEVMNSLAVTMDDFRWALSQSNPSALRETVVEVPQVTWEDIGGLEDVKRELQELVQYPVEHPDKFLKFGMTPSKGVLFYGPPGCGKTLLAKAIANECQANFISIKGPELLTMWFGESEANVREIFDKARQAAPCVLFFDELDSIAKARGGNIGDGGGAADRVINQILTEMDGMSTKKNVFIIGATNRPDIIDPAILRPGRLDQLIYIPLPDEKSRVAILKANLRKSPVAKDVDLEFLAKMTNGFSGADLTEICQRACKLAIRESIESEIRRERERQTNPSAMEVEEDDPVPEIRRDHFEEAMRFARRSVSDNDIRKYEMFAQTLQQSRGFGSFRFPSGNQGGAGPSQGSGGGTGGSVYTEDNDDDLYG

Consider `N#C/C(=C(\O)COC(=O)CCC(=O)c1ccc2c(c1)OCCO2)c1nc2ccccc2[nH]1`, for which the IC50 is 10 µM. For `Fc1ccc(CNc2nc(NCc3ccccc3)c3ccccc3n2)cc1` the value was 2.6 µM; for `Brc1ccc(CNc2nc(NCc3ccccc3)c3ccccc3n2)cc1`, 4.3 µM; for `COc1ccccc1CNc1nc(NCc2ccccc2)c2ccccc2n1`, 3.6 µM. As to `c1ccc(CNc2nc(NCc3ccccc3)c3ccccc3n2)cc1`, the IC50 is 1.6 µM.

Turning to `FC(F)(F)c1cc(CNc2nc(NCc3ccccc3)c3ccccc3n2)ccc1Cl`, the concentration for half-maximal inhibition (IC50) was 4.7 µM. In the case of `CC(C)c1ccc(Nc2nc(N)nc(CCl)n2)cc1` it was “inactive”; in that of `Fc1ccccc1CNc1nc(NCc2ccccc2)c2ccccc2n1`, 2.9 µM; in that of `Nc1nc(CCl)nc(Nc2ccc(Oc3ccccc3)cc2)n1`, “inactive”.

Turning to `Fc1cccc(CNc2nc(NCc3ccccc3)c3ccccc3n2)c1`, the half-inhibitory concentration (IC50) is 3.1 µM. In the case of `Cc1ccccc1CNc1nc(NCc2ccccc2)c2ccccc2n1` it was 2.7 µM; in that of `Clc1cccc(CNc2nc(NCc3ccccc3)c3ccccc3n2)c1`, 2.7 µM; in that of `Clc1ccccc1CNc1nc(NCc2ccccc2)c2ccccc2n1`, 5.3 µM.

For `Brc1cccc(CNc2nc(NCc3ccccc3)c3ccccc3n2)c1`, the IC50 is 3.7 µM. In the case of `Cc1c(Cl)cccc1Nc1nc(N)nc(CCl)n1` it was “inactive”; in that of `Cc1cccc(CNc2nc(NCc3ccccc3)c3ccccc3n2)c1`, 2.3 µM.

As to `N#C/C(=C(\O)COC(=O)C1COc2ccccc2O1)c1nc2ccccc2[nH]1` (stereo not drawn), the IC50 entry was “inactive”. Consider `Brc1ccccc1CNc1nc(NCc2ccccc2)c2ccccc2n1`, for which the IC50 is 2 µM. For `FC(F)(F)c1ccc(CNc2nc(NCc3ccccc3)c3ccccc3n2)cc1` the value was 2.6 µM; for `CCc1nc2ccccc2n1CC(=O)OC/C(O)=C(/C#N)c1nc2ccccc2[nH]1`, “inactive”. As to `N#C/C(=C(\O)COC(=O)CNc1ccc(C(F)(F)F)cc1[N+](=O)[O-])c1nc2ccccc2[nH]1`, the IC50 result is “inactive”. For `COc1ccc(CNc2nc(NCc3ccccc3)c3ccccc3n2)cc1` the value was 3 µM; for `Clc1ccc(CNc2nc(NCc3ccccc3)c3ccccc3n2)cc1`, 3.1 µM. For `Cc1ccc(CNc2nc(NCc3ccccc3)c3ccccc3n2)cc1` the value was 3 µM; for `Clc1ccc(CNc2nc(NCc3ccccc3)c3ccccc3n2)cc1Cl`, 3 µM. As to `Nc1nc(CCl)nc(N(c2ccccc2)c2ccccc2)n1`, the IC50 result is “inactive”. In the case of `Nc1nc(CCl)nc(Nc2ccc(Cl)c(Cl)c2)n1` it was “inactive”; in that of `COc1cccc(CNc2nc(NCc3ccccc3)c3ccccc3n2)c1`, 4.5 µM.

For the origin of these results see PubChem BioAssay AID463184 (Molecular Libraries Program, Specialized Chemistry Center, …, 2010).
